Results published in paper PMC2597202 (Structure (London, England : 1993), 2008).
Entries after “also recorded” stand apart in the source; their conditions may differ.

What was measured:
[1] = target: gp120 core bound to the 17b antibody; experiment: Thermodynamic cycle by isothermal titration calorimetry, gp120 core bound to 17b; type: binding, HIV-1
[2] = test system: viruses with the S375W mutant envelope glycoproteins; experiment: Enhancement of infection of Cf2Th-CCR5 cells, S375W virus; type: cell-based, HIV-1
[3] = test system: viruses with an alanine residue substituted for Glu 429; experiment: Enhancement of infection of Cf2Th-CCR5 cells, Glu 429 to alanine virus; type: cell-based, HIV-1; conditions: Glu 429 replaced with alanine
[4] = test system: viruses containing a chimeric HIV-1 envelope glycoprotein (HX(YU2 V3)); experiment: Enhancement of infection of Cf2Th-CCR5 cells, HX; type: cell-based
HXBc2 gp120 = HXBc2 gp120 (Human immunodeficiency virus type 1 group M subtype B, UniProt P04578); experiment: Direct binding of 3H-labeled NBD-556, HXBc2 gp120; set-up: species or system HIV-1
[5] = test system: envelope glycoproteins of the laboratory-adapted CXCR4-using (X4) HIV-1 isolate, HXBc2; experiment: Entry into CD4-negative Cf2Th-CXCR4 cells, HXBc2 virus; type: cell-based; conditions: data not shown
[6] = test system: viruses with Glu 429 replaced with a lysine residue; experiment: Enhancement of infection of Cf2Th-CCR5 cells, Glu 429 to lysine virus; type: cell-based, HIV-1; conditions: Glu 429 replaced with lysine
[7] = test system: recombinant HIV-1 with the wild-type HIV-1YU2 envelope glycoproteins; experiment: Enhancement of infection of CD4-negative Cf2Th-CCR5 cells, w.t. YU2 virus; type: cell-based
gp120 core-17b complex = experiment: BIAcore analysis; type: binding, HIV-1; conditions: data not shown
[8] = test system: viruses with the S375A change; experiment: Enhancement of infection of Cf2Th-CCR5 cells, S375A virus; type: cell-based, HIV-1; conditions: S375A envelope glycoproteins, compared with w.t.
[9] = test system: Viruses with the S375A envelope glycoproteins; experiment: Inhibition of infection of Cf2Th-CD4/CCR5 cells, S375A virus; type: cell-based, HIV-1
Procedure, shortened: (§1)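 Cf2Th-CD4/CCR5 cells were seeded at 6×10^3/well 24 h ahead. Luciferase viruses bearing YU2 Env (w.t. or S375A) or control A-MLV Env were premixed with test compound (1 to 100 μM) for 30 min at 37°C, then added to the cells for 48 h at 37°C. Luciferase was read after freeze-thaw lysis. Infection was expressed relative to no compound. IC50 is the mean ± SD of five independent experiments, each run in triplicate.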

[10] = test system: viruses with the w.t. YU2 envelope glycoproteins; experiment: Inhibition of infection of Cf2Th-CD4/CCR5 cells, w.t. YU2 virus; type: cell-based, HIV-1; conditions: for IC50: read-out: 50% inhibitory concentration (IC50), Cf2Th-CD4/CCR5 cells, w.t. YU2 envelope glycoproteins
Procedure, shortened: as §1

[11] = test system: viruses with the KB9 envelope glycoproteins; experiment: Entry into CD4-negative Cf2Th-CXCR4 cells, KB9 virus; type: cell-based, HIV-1; conditions: data not shown
D368A mutant viruses = experiment: Enhancement of infection of Cf2Th-CCR5 cells, D368A virus; type: cell-based, HIV-1; conditions: CD4−CCR5+ target cells; D368A envelope glycoproteins
[12] = test system: YU2, HXBc2 and HX(YU2 V3) gp120 glycoproteins; experiment: Direct binding of 3H-labeled BMS-806 to gp120 variants; set-up: species or system HIV-1; conditions: all three gp120 glycoproteins

Compound	Kd ([1]; gp120 core bound to the 17b antibody, isothermal titration calorimetry)	increase in affinity for the gp120 core bound to the 17b antibody ([1]; versus gp120 core alone)	enhancement of infection (in words) [2]	virus-enhancing activity (in words) [3]	enhancement of infection (in words) [4]	direct binding of 3H-labeled NBD-556 (in words) (HXBc2 gp120)	enhancement of entry (in words) [5]	activation of infection (in words) [6]	enhancement of HIV-1 entry/infection of CCR5+ cells (in words) [7]	Kd (gp120 core-17b complex)	enhancement of infection (in words) [8]	IC50 [9]	IC50 [10]	enhancement of entry (in words) [11]	enhancement of infectivity (in words) (D368A mutant viruses)	inhibition of HIV-1YU2 infection of cells expressing CD4 and CCR5 (in words) ([10]; specificity versus A-MLV envelope glycoproteins)	direct binding of 3H-labeled BMS-806 (in words) [12]
CC1(C)CC(NC(=O)C(=O)Nc2ccc(Cl)cc2)CC(C)(C)N1 [NBD-556]	1.5 µM	approximately 25 fold	not enhanced	less disruptive	dramatically enhanced infection	only moderately	not functionally enhanced	eliminated the activation of infection	significant enhancement	6.6 µM	greater enhancement	10 to 20 µM	100 µM	did not enhance	enhanced		
CC1(C)CC(NC(=O)C(=O)Nc2ccc(Cl)c(F)c2)CC(C)(C)N1 [JRC-II-191]			did not activate the entry	significantly diminished				eliminated the activation of infection	most potent stimulation of HIV-1 infection; also recorded: activated HIV-1 infection			10 to 20 µM	54 µM		enhanced	specifically inhibited	
CC1(C)CC(NC(=O)C(=O)Nc2ccc(Br)cc2)CC(C)(C)N1 [NBD-557]			did not activate the entry	significantly diminished				eliminated the activation of infection	comparably to NBD-556						not enhanced		
COc1ccnc2[nH]cc(C(=O)C(=O)N3CCN(C(=O)c4ccccc4)C[C@H]3C)c12 [BMS-806]																	similarly
